Where “and” joins values, the source holds several entries; their conditions need not be identical. Equal entries are not always repeated.
System: U2OS
Experiment: Multiplex assay against U2OS
Assay type: toxicity, cell-based
Conditions: human, number of replicates 2
Method in brief: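 At seeding, live cells were stained with Hoechst33342, BioTracker Green Microtubule Cytoskeleton Dye, MitoTracker Red and Annexin V Alexa Fluor 680. After compound addition they were imaged on a CQ1 microscope at 37°C and 5% CO2, and CellPathfinder machine-learning gating sorted them into Hoechst high-intensity objects or normal cells, with normal cells further split into healthy, pyknosed or fragmented nuclei and pyknosed cells into mitotic or apoptotic. Tubulin, mitochondrial-mass and membrane-permeability phenotypes are given as per cents of cells with healthy nuclei.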

[1] = 12 h, 1 µM, compound concentration 1 uM
[2] = 12 h, 10 µM, compound concentration 10 uM
[3] = 24 h, 1 µM, compound concentration 1 uM
[4] = 24 h, 10 µM, compound concentration 10 uM
[5] = 48 h, 1 µM, compound concentration 1 uM
[6] = 48 h, 10 µM, compound concentration 10 uM

COc1ccc(F)c(F)c1C(=O)c1cnc(NC2CCN(S(C)(=O)=O)CC2)nc1N [RG-547]
Population Apoptotic (%) [1]: 25% and 66%
Population Fragmented Nuclei (%) [1]: 21% and 7%
Population Healthy Nuclei (%) [1]: 68% and 81%
Population Hoechst High Intensity Objects (%) [1]: 0% and 1%
Population Membrane Permeable-Phenotype (%) [1]: 7% and 3%
Population Mitochondria Different-Phenotype (%) [1]: 3% and 2%
Population Mitotic Cells (%) [1]: 75% and 33%
Population Normal (%) [1]: 100% and 98%
Population Pyknosed Nuclei (%) [1]: 10%
Population Tubulin-Different-Phenotype (%) [1]: 69% and 80%
Population Apoptotic (%) [2]: 77% and 70%
Population Fragmented Nuclei (%) [2]: 20% and 12%
Population Healthy Nuclei (%) [2]: 44% and 42%
Population Hoechst High Intensity Objects (%) [2]: 0% and 1%
Population Membrane Permeable-Phenotype (%) [2]: 9% and 14%
Population Mitochondria Different-Phenotype (%) [2]: 0% and 6%
Population Mitotic Cells (%) [2]: 22% and 30%
Population Normal (%) [2]: 100% and 98%
Population Pyknosed Nuclei (%) [2]: 36% and 44%
Population Tubulin-Different-Phenotype (%) [2]: 72% and 57%
Population Apoptotic (%) [3]: 57% and 70%
Population Fragmented Nuclei (%) [3]: 13% and 9%
Population Healthy Nuclei (%) [3]: 66% and 77%
Population Hoechst High Intensity Objects (%) [3]: 0%
Population Membrane Permeable-Phenotype (%) [3]: 4%
Population Mitochondria Different-Phenotype (%) [3]: 4% and 3%
Population Mitotic Cells (%) [3]: 42% and 30%
Population Normal (%) [3]: 100% and 99%
Population Pyknosed Nuclei (%) [3]: 19% and 12%
Population Tubulin-Different-Phenotype (%) [3]: 66% and 79%
Population Apoptotic (%) [4]: 85%
Population Fragmented Nuclei (%) [4]: 15% and 12%
Population Healthy Nuclei (%) [4]: 41% and 32%
Population Hoechst High Intensity Objects (%) [4]: 0% and 2%
Population Membrane Permeable-Phenotype (%) [4]: 21% and 12%
Population Mitochondria Different-Phenotype (%) [4]: 21% and 12%
Population Mitotic Cells (%) [4]: 15% and 14%
Population Normal (%) [4]: 100% and 97%
Population Pyknosed Nuclei (%) [4]: 43% and 54%
Population Tubulin-Different-Phenotype (%) [4]: 68% and 72%
Population Apoptotic (%) [5]: 85%
Population Fragmented Nuclei (%) [5]: 30% and 20%
Population Healthy Nuclei (%) [5]: 39% and 65%
Population Hoechst High Intensity Objects (%) [5]: 0%
Population Membrane Permeable-Phenotype (%) [5]: 11% and 2%
Population Mitochondria Different-Phenotype (%) [5]: 5% and 1%
Population Mitotic Cells (%) [5]: 14%
Population Normal (%) [5]: 100% and 99%
Population Pyknosed Nuclei (%) [5]: 30% and 13%
Population Tubulin-Different-Phenotype (%) [5]: 66% and 75%
Population Apoptotic (%) [6]: 94% and 87%
Population Fragmented Nuclei (%) [6]: 14% and 10%
Population Healthy Nuclei (%) [6]: 11% and 2%
Population Hoechst High Intensity Objects (%) [6]: 5% and 0%
Population Mitotic Cells (%) [6]: 5% and 12%
Population Normal (%) [6]: 94% and 100%
Population Pyknosed Nuclei (%) [6]: 74% and 86%
Population Tubulin-Different-Phenotype (%) [6]: 88% and 100%

CCN1C(=O)N(c2c(F)c(OC)cc(OC)c2F)Cc2cnc3[nH]c(CN4CCOCC4)cc3c21 [PEMIGATINIB]
Population Apoptotic (%) [1]: 83% and 63%
Population Fragmented Nuclei (%) [1]: 7% and 3%
Population Healthy Nuclei (%) [1]: 82% and 90%
Population Hoechst High Intensity Objects (%) [1]: 0%
Population Membrane Permeable-Phenotype (%) [1]: 0% and 1%
Population Mitochondria Different-Phenotype (%) [1]: 0% and 1%
Population Mitotic Cells (%) [1]: 16% and 36%
Population Normal (%) [1]: 100%
Population Pyknosed Nuclei (%) [1]: 9% and 5%
Population Tubulin-Different-Phenotype (%) [1]: 64% and 80%
Population Apoptotic (%) [2]: 33% and 74%
Population Healthy Nuclei (%) [2]: 45% and 78%
Population Hoechst High Intensity Objects (%) [2]: 0%
Population Membrane Permeable-Phenotype (%) [2]: 0% and 5%
Population Mitochondria Different-Phenotype (%) [2]: 0%
Population Mitotic Cells (%) [2]: 66% and 25%
Population Normal (%) [2]: 100%
Population Pyknosed Nuclei (%) [2]: 29% and 15%
Population Tubulin-Different-Phenotype (%) [2]: 64% and 52%
Population Apoptotic (%) [3]: 54% and 90%
Population Fragmented Nuclei (%) [3]: 6% and 2%
Population Healthy Nuclei (%) [3]: 81% and 89%
Population Hoechst High Intensity Objects (%) [3]: 0%
Population Membrane Permeable-Phenotype (%) [3]: 1% and 2%
Population Mitochondria Different-Phenotype (%) [3]: 0% and 2%
Population Normal (%) [3]: 100% and 99%
Population Pyknosed Nuclei (%) [3]: 12% and 7%
Population Tubulin-Different-Phenotype (%) [3]: 66% and 78%
Total Cell Count [3]: 91 and 271
Population Apoptotic (%) [4]: 80% and 78%
Population Fragmented Nuclei (%) [4]: 14% and 6%
Population Healthy Nuclei (%) [4]: 48% and 72%
Population Hoechst High Intensity Objects (%) [4]: 0% and 1%
Population Membrane Permeable-Phenotype (%) [4]: 0% and 5%
Population Mitochondria Different-Phenotype (%) [4]: 0% and 4%
Population Mitotic Cells (%) [4]: 20% and 21%
Population Normal (%) [4]: 100% and 98%
Population Pyknosed Nuclei (%) [4]: 37% and 21%
Population Tubulin-Different-Phenotype (%) [4]: 69% and 56%
Population Apoptotic (%) [5]: 50% and 76%
Population Fragmented Nuclei (%) [5]: 8% and 2%
Population Healthy Nuclei (%) [5]: 80% and 89%
Population Hoechst High Intensity Objects (%) [5]: 0%
Population Membrane Permeable-Phenotype (%) [5]: 0% and 1%
Population Mitochondria Different-Phenotype (%) [5]: 0%
Population Mitotic Cells (%) [5]: 50% and 23%
Population Normal (%) [5]: 100% and 99%
Population Pyknosed Nuclei (%) [5]: 10% and 8%
Population Tubulin-Different-Phenotype (%) [5]: 72% and 82%
Population Apoptotic (%) [6]: 86% and 82%
Population Fragmented Nuclei (%) [6]: 11% and 6%
Population Healthy Nuclei (%) [6]: 25% and 60%
Population Hoechst High Intensity Objects (%) [6]: 0%
Population Membrane Permeable-Phenotype (%) [6]: 0% and 7%
Population Mitochondria Different-Phenotype (%) [6]: 0% and 5%
Population Mitotic Cells (%) [6]: 13% and 17%
Population Normal (%) [6]: 100% and 99%
Population Pyknosed Nuclei (%) [6]: 63% and 33%
Population Tubulin-Different-Phenotype (%) [6]: 44% and 60%
